Screening results deposited in PubChem by several laboratories.
Sampled rows, rich in hits. Any-hit rate of the full collection: about 2.8%.
AI-2 QS mod = Vibrio harveyi AI-2 quorum sensing modulators, primary screen, JMH597 strain, luminescence/OD600 ratio. Vibrio harveyi JMH597 AI-2 luminescence/OD600 ratio, 9 h; stronger effect = lower value; strain lacks LuxN and CqsS sensors; 0 = neutral-control median. activity change, % at 7.5 µM. 300,000 compounds, 0.4% hits. AID 2094, 2009; in the data active = activity change below about -75%, passing the limit was not always enough;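 also: luminescence divided by OD600 gain over 9 h not by final OD600 alone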
T cruzi repl = inhibitors of intracellular T. cruzi growth, primary screen, luminescence, NIH3T3 host cells. T. cruzi beta-gal in NIH3T3, 90 h. inhibition, % (concentration not given with the values). 300,000 compounds, 1.4% hits. AID 1885, 2009;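 active = mean inhibition across valid replicates above about 55%, limit read from the data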;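 also: signal also drops with host cell toxicity which is not excluded here; 0% = plate median of DMSO wells and 100% = zero luminescence signal; higher percent means less beta-gal luminescence so fewer parasites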
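Assay system: NIH/3T3 fibroblasts plus reporter T. cruzi. Amount: NIH/3T3 cells, 5,000 per well. Buffer or medium: DMEM, 2% fetal bovine serum. Doses: compound pinned at 50 nL/well, DMSO. Schedule: ≥90 h infection period, 3 h prior cell attachment. Signal: luminescent β-galactosidase signal after 60 min lysis. Read-out: parasite load inhibition, %.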
PP1 inh = PP1-alpha phosphatase inhibitors, primary screen, counter-screen for PP5 inhibitor project, biochemical, fluorescence, OMFP substrate, single point; Serine/threonine-protein phosphatase PP1-alpha catalytic subunit (Homo sapiens), P62136; purified PP1alpha; inhibition, % at 6.7 µM; 320,000 compounds, 0.9% hits;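 active = inhibition above the mean inhibition of all tested compounds plus 3 SD, computed separately for each screening campaign, cut at about 15% in these data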
pCIP destab = p/CIP-EGFP fusion destabilizers, primary screen, fluorescence, F442A cells; decrease of EGFP signal, % at 10 µM; AID 1984, 2009; Q05BA5; 16 h; 290,000 compounds, 0.01% hits;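 active = EGFP signal decrease of at least 30% at 10 µM or well 3 SD below plate mean, unless failing retest; inactive = the rest, including hits failing retest or dose response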
UBC13 inh = UBC13 polyubiquitin chain formation inhibitors, primary screen, biochemical, TR-FRET, uHTS; inhibition, % at 20 µM; 330,000 compounds, 0.47% hits; in the data active = inhibition above about 45%, passing the limit was not always enough
Target sequence (P61088 whole entry, looked up): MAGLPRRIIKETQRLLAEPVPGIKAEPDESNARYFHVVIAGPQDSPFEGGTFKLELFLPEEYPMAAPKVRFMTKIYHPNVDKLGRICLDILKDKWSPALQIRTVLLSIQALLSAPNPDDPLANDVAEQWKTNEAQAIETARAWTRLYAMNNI
* hit, by the source's call.

For C/C(=N\NC(N)=S)C1C2C3CC4C5CC(C42)C1C53 (stereo unspecified) the results were AI-2 QS mod -11.2, T cruzi repl 77.3*, PP1 inh -4.4, pCIP destab -6.1 and UBC13 inh 6.8.
Oc1c(N=NC(=S)Nc2ccccc2F)c2ccccc2n1Cc1ccccc1Cl was read as AI-2 QS mod 25.2, T cruzi repl 68.0*, PP1 inh 2.7, pCIP destab -4.2 and UBC13 inh -37.9.
For CCc1c(C)c(C#N)c2nc3ccccc3n2c1NCCN(C)C the results were AI-2 QS mod 5.2, T cruzi repl 67.8*, PP1 inh -2.5, pCIP destab -9.4 and UBC13 inh 0.8.
`C=CC(=O)N1c2ccccc2Sc2ccc(NC(=O)OCC)cc21` gave AI-2 QS mod 26.3, T cruzi repl -12.4, PP1 inh 3.5 and UBC13 inh 7.8.
`Fc1ccc(CN2CCN(C(c3ccccc3)c3ccccc3)CC2)cc1` gave AI-2 QS mod 22.0, T cruzi repl 6.3, PP1 inh 15.8*, pCIP destab 15.8 and UBC13 inh 12.2.
CN1CCN(C(=O)CCCN2C(=O)/C(=C/c3cccc(Br)c3)SC2=S)CC1 was read as AI-2 QS mod 8.0, T cruzi repl 66.1*, pCIP destab -5.8 and UBC13 inh 9.9.
`COc1ccc(-c2nc(CN3CCN(Cc4cccc(Cl)c4)CC3)c(C)o2)cc1` gave AI-2 QS mod 1.1, T cruzi repl 56.0*, PP1 inh 2.8, pCIP destab -16.2 and UBC13 inh 4.8.
Screening C#CC[N+]1(CC#Cc2cccc(C)c2)CCCCC1 returned AI-2 QS mod -6.6, T cruzi repl 5.6, PP1 inh -1.7, pCIP destab -10.7 and UBC13 inh -0.5.
Screening COc1ccc(C)cc1NC(=O)CN(Cc1nnc(-c2ccc(Cl)cc2)o1)C1CCCC1 returned AI-2 QS mod 5.7, T cruzi repl 29.3, PP1 inh 16.2*, pCIP destab -3.7 and UBC13 inh 4.4.
`c1ccc(-c2ccc(OCCCNC3CCCC3)cc2)cc1` gave AI-2 QS mod -1.8, T cruzi repl 59.7*, PP1 inh 0.0, pCIP destab -10.7 and UBC13 inh 14.8.
`O=C(Nc1nnc(-c2ccco2)o1)c1ccc2ccccc2c1` gave AI-2 QS mod 16.6, T cruzi repl -5.9, PP1 inh 10.5, pCIP destab 4.5 and UBC13 inh -13.1.
For Cc1nnc(SCC(=O)NC(C)(C)C)n1NCc1cccc(Br)c1 the results were AI-2 QS mod 12.3, T cruzi repl 9.1, PP1 inh -1.7, pCIP destab -11.9 and UBC13 inh 2.2.
O=C(Oc1cccc(/C=N/Nc2nc(N3CCOCC3)nc(N3CCOCC3)n2)c1)c1ccco1 was read as AI-2 QS mod 23.1, T cruzi repl 14.6, PP1 inh -3.2, pCIP destab -14.7 and UBC13 inh -2.3.
`CCn1c(=O)c2cc(C(=O)N(C)c3ccccc3F)sc2c2ccccc21` gave AI-2 QS mod 35.5, T cruzi repl 68.5*, PP1 inh 8.8, pCIP destab -12.0 and UBC13 inh -4.1.
Cc1ccc2nc(-c3cccc(-c4cccc(Cl)c4)c3)c(NCc3ccccc3)n2c1 was read as AI-2 QS mod 14.2, T cruzi repl 22.4, PP1 inh 15.8* and UBC13 inh 16.6.
For O=C(NC12CC3CC(CC(C3)C1)C2)c1ccc(-c2ccc(Cl)cc2)o1 the results were AI-2 QS mod 8.1, T cruzi repl 58.8*, PP1 inh 2.6, pCIP destab -1.6 and UBC13 inh 1.7.
For COc1ccc(CCNC(=O)/C=C/c2ccc(OC)c(S(=O)(=O)N3CCOCC3)c2)cc1 the results were AI-2 QS mod 5.0, T cruzi repl -14.2, PP1 inh -0.7, pCIP destab -4.6 and UBC13 inh -9.6.
Screening CCN1CCN(c2oc(COc3ccc(-c4ccccc4)cc3)nc2C#N)CC1 returned AI-2 QS mod -8.0, T cruzi repl 60.9*, PP1 inh 5.4, pCIP destab -6.8 and UBC13 inh 9.4.
